The values below come from ChEMBL document CHEMBL3091458, “Design, synthesis, and biological evaluation of 1,2,4-triazole bearing 5-substituted biphenyl-2-sulfonamide derivatives as potential antihypertensive candidates” (Bioorg Med Chem, 2013).

As usually defined, the IC50 is the concentration at which inhibition is half-maximal. High values mean lower potency, low ones higher potency.

Molecules are shown by their SMILES.

The nature of one experiment: Displacement of [125I]-Ang-2 from AT1 receptor in rat liver membranes after 1.5 hrs. The format is cell membranes, Membrane. For orientation: Displacement assays read how much labelled ligand stays bound in the presence of the test substance.
Take `Cc1cc(Cn2cnc3c2C[C@@H](C(=O)O)N(C(=O)C(c2ccccc2)c2ccccc2)C3)ccc1N(C)C`: the IC50 is above 10 µM.
On the same count and under the same terms, to `CCC(=O)NS(=O)(=O)c1ccc(CC(C)C)cc1-c1ccc(Cn2cncn2)cc1` belongs above 10 µM; to `CCCCC(=O)NS(=O)(=O)c1ccc(CC(C)C)cc1-c1ccc(Cn2cncn2)cc1`, above 10 µM.
Take `Cc1ccc(C(=O)NS(=O)(=O)c2ccc(CC(C)C)cc2-c2ccc(Cn3cncn3)cc2)cc1`: the concentration for half-maximal inhibition (IC50) was above 10 µM.
Still for that read-out and setting: to `CCOC(=O)NS(=O)(=O)c1ccc(CC(C)C)cc1-c1ccc(Cn2cncn2)cc1` belongs above 10 µM.
Same read-out and setting: for `CC(C)Cc1ccc(S(=O)(=O)NC(=O)OC(C)(C)C)c(-c2ccc(Cn3cncn3)cc2)c1` the value was above 10 µM; for `CC(C)Cc1ccc(S(=O)(=O)NC(=O)OCc2ccccc2)c(-c2ccc(Cn3cncn3)cc2)c1`, above 10 µM; for `CCC(=O)NS(=O)(=O)c1ccc(OC)cc1-c1ccc(Cn2cncn2)cc1`, above 10 µM.
On the same count and under the same terms, to `CCCCC(=O)NS(=O)(=O)c1ccc(OC)cc1-c1ccc(Cn2cncn2)cc1` belongs above 10 µM; to `CCOC(=O)NS(=O)(=O)c1ccc(OC)cc1-c1ccc(Cn2cncn2)cc1`, above 10 µM; to `COc1ccc(S(=O)(=O)NC(=O)OC(C)(C)C)c(-c2ccc(Cn3cncn3)cc2)c1`, above 10 µM.
The compound `COc1ccc(S(=O)(=O)NC(=O)OCc2ccccc2)c(-c2ccc(Cn3cncn3)cc2)c1` returned a half-inhibitory concentration (IC50) above 10 µM.
On to `CCC(=O)NS(=O)(=O)c1ccc(C)cc1-c1ccc(Cn2cncn2)cc1`, for which the IC50 is above 10 µM.
The compound `CCCCC(=O)NS(=O)(=O)c1ccc(C)cc1-c1ccc(Cn2cncn2)cc1` yielded an IC50 above 10 µM.
Still for that read-out and setting: to `CCOC(=O)NS(=O)(=O)c1ccc(C)cc1-c1ccc(Cn2cncn2)cc1` belongs above 10 µM; to `Cc1ccc(S(=O)(=O)NC(=O)OC(C)(C)C)c(-c2ccc(Cn3cncn3)cc2)c1`, above 10 µM.
The same measure, in the same setting: to `CCCCOC(=O)NS(=O)(=O)c1ccc(C)cc1-c1ccc(Cn2cncn2)cc1` belongs above 10 µM.
Consider `Cc1ccc(S(=O)(=O)NC(=O)OCc2ccccc2)c(-c2ccc(Cn3cncn3)cc2)c1`, for which the concentration for half-maximal inhibition (IC50) was above 10 µM.
Same read-out and setting: to `CCOC(=O)NS(=O)(=O)c1ccc(CN(CC)CC)cc1-c1ccc(Cn2cncn2)cc1` belongs above 10 µM.
On the same count and under the same terms, to `CCCCOC(=O)NS(=O)(=O)c1ccc(CN(CC)CC)cc1-c1ccc(Cn2cncn2)cc1` belongs above 10 µM; to `CCN(CC)Cc1ccc(S(=O)(=O)NC(=O)OCc2ccccc2)c(-c2ccc(Cn3cncn3)cc2)c1`, above 10 µM; to `CCCCOC(=O)NS(=O)(=O)c1ccc(CC(C)C)cc1-c1ccc(N)cc1`, above 10 µM.
Regarding `CCCCOC(=O)NS(=O)(=O)c1ccc(CC(C)C)cc1-c1ccc(NC)cc1`, the concentration for half-maximal inhibition (IC50) is above 10 µM.
Compound `CCCCOC(=O)NS(=O)(=O)c1ccc(CC(C)C)cc1-c1ccc(NCC)cc1` displayed a concentration for half-maximal inhibition (IC50) above 10 µM.
On to `CCCCOC(=O)NS(=O)(=O)c1ccc(CC(C)C)cc1-c1ccc(NCCC)cc1`, for which the half-inhibitory concentration (IC50) was above 10 µM.
Still for that read-out and setting: to `CCCCOC(=O)NS(=O)(=O)c1sc(CC(C)C)cc1-c1ccc(Cn2ccnc2)cc1` [BULOXIBUTID] belongs above 10 µM.

The next experiment is described as follows: Displacement of [125I]-Ang-2 from AT2 receptor in porcine myometrial membranes after 1.5 hrs. The format is cell membranes, Sus scrofa. A digest of the protocol: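 Membranes were made from porcine uteri (myometrium). AT1 binding was blocked by adding losartan. [125I]Ang II binding ran in 50 mM Tris-HCl pH 7.4 with 100 mM NaCl, 10 mM MgCl2, 1 mM EDTA, 0.025% bacitracin and 0.2% BSA, at 25 °C for 1.5 h. Bound ligand was caught on GF/C filters, washed with cold Tris and gamma-counted. IC50 was the concentration displacing 50% of specific binding. Run in triplicate.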
`Cc1cc(Cn2cnc3c2C[C@@H](C(=O)O)N(C(=O)C(c2ccccc2)c2ccccc2)C3)ccc1N(C)C` returned an IC50 of 29 nM.
With `CCC(=O)NS(=O)(=O)c1ccc(CC(C)C)cc1-c1ccc(Cn2cncn2)cc1`, the IC50 was determined as 68 nM.
Turning to `CCCCC(=O)NS(=O)(=O)c1ccc(CC(C)C)cc1-c1ccc(Cn2cncn2)cc1`, the IC50 amounted to 31 nM.
`Cc1ccc(C(=O)NS(=O)(=O)c2ccc(CC(C)C)cc2-c2ccc(Cn3cncn3)cc2)cc1` returned an IC50 above 10000 nM.
`CCOC(=O)NS(=O)(=O)c1ccc(CC(C)C)cc1-c1ccc(Cn2cncn2)cc1` registered an IC50 of 10 nM.
The compound `CC(C)Cc1ccc(S(=O)(=O)NC(=O)OC(C)(C)C)c(-c2ccc(Cn3cncn3)cc2)c1` showed an IC50 of 55 nM.
Still for that read-out and setting: for `CC(C)Cc1ccc(S(=O)(=O)NC(=O)OCc2ccccc2)c(-c2ccc(Cn3cncn3)cc2)c1` the value was above 10000 nM; for `CCC(=O)NS(=O)(=O)c1ccc(OC)cc1-c1ccc(Cn2cncn2)cc1`, 184 nM.
`CCCCC(=O)NS(=O)(=O)c1ccc(OC)cc1-c1ccc(Cn2cncn2)cc1` returned a concentration for half-maximal inhibition (IC50) of 99 nM.
Still for that read-out and setting: to `CCOC(=O)NS(=O)(=O)c1ccc(OC)cc1-c1ccc(Cn2cncn2)cc1` belongs 36 nM; to `COc1ccc(S(=O)(=O)NC(=O)OC(C)(C)C)c(-c2ccc(Cn3cncn3)cc2)c1`, 170 nM; to `COc1ccc(S(=O)(=O)NC(=O)OCc2ccccc2)c(-c2ccc(Cn3cncn3)cc2)c1`, above 10000 nM.
With `CCC(=O)NS(=O)(=O)c1ccc(C)cc1-c1ccc(Cn2cncn2)cc1`, the IC50 was found to be 223 nM.
The same measure, in the same setting: to `CCCCC(=O)NS(=O)(=O)c1ccc(C)cc1-c1ccc(Cn2cncn2)cc1` belongs 106 nM; to `CCOC(=O)NS(=O)(=O)c1ccc(C)cc1-c1ccc(Cn2cncn2)cc1`, 64 nM; to `Cc1ccc(S(=O)(=O)NC(=O)OC(C)(C)C)c(-c2ccc(Cn3cncn3)cc2)c1`, 289 nM.
On the same count and under the same terms, for `CCCCOC(=O)NS(=O)(=O)c1ccc(C)cc1-c1ccc(Cn2cncn2)cc1` the value was 16 nM; for `Cc1ccc(S(=O)(=O)NC(=O)OCc2ccccc2)c(-c2ccc(Cn3cncn3)cc2)c1`, above 10000 nM.
`CCOC(=O)NS(=O)(=O)c1ccc(CN(CC)CC)cc1-c1ccc(Cn2cncn2)cc1` returned an IC50 of 117 nM.
The compound `CCCCOC(=O)NS(=O)(=O)c1ccc(CN(CC)CC)cc1-c1ccc(Cn2cncn2)cc1` displayed an IC50 of 10 nM.
`CCN(CC)Cc1ccc(S(=O)(=O)NC(=O)OCc2ccccc2)c(-c2ccc(Cn3cncn3)cc2)c1` showed an IC50 above 10000 nM.
`CCCCOC(=O)NS(=O)(=O)c1ccc(CC(C)C)cc1-c1ccc(N)cc1` returned an IC50 above 10000 nM.
On the same count and under the same terms, for `CCCCOC(=O)NS(=O)(=O)c1ccc(CC(C)C)cc1-c1ccc(NC)cc1` the value was above 10000 nM; for `CCCCOC(=O)NS(=O)(=O)c1ccc(CC(C)C)cc1-c1ccc(NCC)cc1`, above 10000 nM.
Still for that read-out and setting: for `CCCCOC(=O)NS(=O)(=O)c1ccc(CC(C)C)cc1-c1ccc(NCCC)cc1` the value was above 10000 nM; for `CCCCOC(=O)NS(=O)(=O)c1sc(CC(C)C)cc1-c1ccc(Cn2ccnc2)cc1` [BULOXIBUTID], 0.4 nM.
